The values below come from ChEMBL document CHEMBL3244254, “Hypolipidemic activity of 5-aryl-3-methylvaleric acid derivatives” (J Med Chem, 1977).

The target in test [1] is T1, 3-hydroxy-3-methylglutaryl-coenzyme A reductase (Rattus norvegicus, UniProt P51639).
T1 sequence (P51639 whole entry): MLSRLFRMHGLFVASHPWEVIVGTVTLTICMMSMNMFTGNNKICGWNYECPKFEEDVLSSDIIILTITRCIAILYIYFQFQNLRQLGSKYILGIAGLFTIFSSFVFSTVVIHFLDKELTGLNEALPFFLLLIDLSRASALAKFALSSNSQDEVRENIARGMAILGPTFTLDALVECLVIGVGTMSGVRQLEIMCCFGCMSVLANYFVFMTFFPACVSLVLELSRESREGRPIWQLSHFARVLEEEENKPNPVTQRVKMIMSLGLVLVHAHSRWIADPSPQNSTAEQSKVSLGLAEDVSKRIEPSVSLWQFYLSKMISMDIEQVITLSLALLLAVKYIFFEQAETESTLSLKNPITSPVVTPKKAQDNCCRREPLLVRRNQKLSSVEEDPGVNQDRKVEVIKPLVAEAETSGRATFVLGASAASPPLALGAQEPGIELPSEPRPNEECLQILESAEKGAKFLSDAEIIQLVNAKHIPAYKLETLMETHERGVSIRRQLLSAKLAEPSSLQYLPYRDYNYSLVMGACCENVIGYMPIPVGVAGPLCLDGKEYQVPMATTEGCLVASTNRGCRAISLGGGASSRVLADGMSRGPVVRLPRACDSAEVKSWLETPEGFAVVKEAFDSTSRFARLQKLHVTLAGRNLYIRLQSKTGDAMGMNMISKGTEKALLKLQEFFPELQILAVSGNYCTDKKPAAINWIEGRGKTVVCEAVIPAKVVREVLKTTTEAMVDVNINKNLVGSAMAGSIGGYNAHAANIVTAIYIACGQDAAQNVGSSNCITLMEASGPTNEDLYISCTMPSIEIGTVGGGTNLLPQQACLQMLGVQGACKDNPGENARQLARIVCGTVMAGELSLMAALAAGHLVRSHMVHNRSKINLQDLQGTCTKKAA
In words: Inhibition of HMG-coA reductase in CD rat liver microsomal-cytosol fraction assessed as inhibition of nonsaponifiable lipid synthesis using [2-14C]acetate as substrate after 90 mins by scintillation counting analysis. In outline: (§1)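 Male CD rats, 150–200 g, housed singly 5 days on chow with 2% DEAE-cellulose, killed by cervical dislocation. Liver microsomal-cytosol fraction as enzyme source, [2-14C]acetate substrate, 90 min at 37 °C. Compounds added in Me2SO, at least four concentrations, duplicates. Lipid extract counted by scintillation (dpm). Heat-inactivated fraction corrects for nonenzymatic incorporation. Fractions are total lipid, nonsaponifiable lipid and fatty acid. IC50 is molar concentration giving 50% inhibition.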
(Liver microsomes are vesicles of endoplasmic reticulum, rich in cytochrome P450 enzymes.)

The subject of test [2] is Rattus norvegicus. Description: Hypolipidemic activity in intact normal CD rat assessed as reduction in serum triglyceride level at 0.45 mmol/kg/day administered through diet for 5 days measured on day 6. In kind it is functional. An outline of the steps:
(§2)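 Male CD rats, 300–380 g, housed in pairs, 12-h light/dark, free access to food and water. Test agent mixed into ground chow at 0.2%; controls got plain ground chow; 8 rats per group. Body weight and group food intake recorded. Fed 5 days, anesthetized on day 6, blood collected, serum total cholesterol or triglyceride measured. Expressed as % reduction vs concurrent controls, Student's t test p ≤ 0.05.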

The test system of test [3] is Rattus norvegicus. In words: Hypolipidemic activity in intact normal CD rat assessed as reduction in serum cholesterol level at 0.45 mmol/kg/day administered through diet for 5 days measured on day 6. In kind it is functional. An outline of the steps: as §2
The target in test [4] is T1, 3-hydroxy-3-methylglutaryl-coenzyme A reductase. Description: Inhibition of HMG-coA reductase in CD rat liver microsomal-cytosol fraction assessed as inhibition of total lipid synthesis using [2-14C]acetate as substrate after 90 mins by scintillation counting analysis. An outline of the steps: as §1
Test [5] deals with Rattus norvegicus. Description: Hypolipidemic activity in intact normal CD rat assessed as reduction in serum triglyceride level at 0.43 mmol/kg/day administered through diet for 5 days measured on day 6. In kind it is functional. In outline:
as §2

The subject of test [6] is Rattus norvegicus. Description: Hypolipidemic activity in intact normal CD rat assessed as reduction in serum cholesterol level at 0.43 mmol/kg/day administered through diet for 5 days measured on day 6. In kind it is functional. An outline of the steps:
as §2

The test system of test [7] is Rattus norvegicus. Description: Hypolipidemic activity in intact normal CD rat assessed as reduction in serum triglyceride level at 0.40 mmol/kg/day administered through diet for 5 days measured on day 6. In kind it is functional. An outline of the steps:
as §2

Test [8] deals with Rattus norvegicus. Description: Hypolipidemic activity in intact normal CD rat assessed as reduction in serum cholesterol level at 0.40 mmol/kg/day administered through diet for 5 days measured on day 6. In kind it is functional. In outline: as §2
Test [9] concerns Rattus norvegicus. Description: Hypolipidemic activity in intact normal CD rat assessed as reduction in serum cholesterol level at 0.38 mmol/kg/day administered through diet for 5 days measured on day 6. The test is classed as functional. In outline: as §2
In test [10] the test system is Rattus norvegicus. In words: Hypolipidemic activity in intact normal CD rat assessed as reduction in serum triglyceride level at 0.38 mmol/kg/day administered through diet for 5 days measured on day 6. In kind it is functional. An outline of the steps: as §2
Test [11] concerns Rattus norvegicus. Description: Hypolipidemic activity in intact normal CD rat assessed as reduction in serum triglyceride level at 0.41 mmol/kg/day administered through diet for 5 days measured on day 6. The test is classed as functional. An outline of the steps:
as §2

Test [12] concerns Rattus norvegicus. In words: Hypolipidemic activity in intact normal CD rat assessed as reduction in serum cholesterol level at 0.41 mmol/kg/day administered through diet for 5 days measured on day 6. The test is classed as functional. In outline:
as §2

In test [13] the test system is Rattus norvegicus. In words: Hypolipidemic activity in intact normal CD rat assessed as reduction in serum cholesterol level at 0.39 mmol/kg/day administered through diet for 5 days measured on day 6. The test is classed as functional. In outline:
as §2

The subject of test [14] is Rattus norvegicus. In words: Hypolipidemic activity in intact normal CD rat assessed as reduction in serum triglyceride level at 0.39 mmol/kg/day administered through diet for 5 days measured on day 6. In kind it is functional. An outline of the steps: as §2
The subject of test [15] is Rattus norvegicus. Description: Hypolipidemic activity in intact normal CD rat assessed as reduction in serum triglyceride level at 0.42 mmol/kg/day administered through diet for 5 days measured on day 6. In kind it is functional. In outline: as §2
Test [16] has as its system Rattus norvegicus. In words: Hypolipidemic activity in intact normal CD rat assessed as reduction in serum cholesterol level at 0.42 mmol/kg/day administered through diet for 5 days measured on day 6. In kind it is functional. In outline:
as §2

The subject of test [17] is Rattus norvegicus. Description: Hypolipidemic activity in intact normal CD rat assessed as reduction in serum triglyceride level at 0.36 mmol/kg/day administered through diet for 5 days measured on day 6. The test is classed as functional. An outline of the steps:
as §2

The subject of test [18] is Rattus norvegicus. Description: Hypolipidemic activity in intact normal CD rat assessed as reduction in serum cholesterol level at 0.36 mmol/kg/day administered through diet for 5 days measured on day 6. The test is classed as functional. In outline:
as §2

The test system of test [19] is Rattus norvegicus. Description: Hypolipidemic activity in intact normal CD rat assessed as reduction in serum cholesterol level at 0.51 mmol/kg/day administered through diet for 5 days measured on day 6. The test is classed as functional. In outline:
as §2

The test system of test [20] is Rattus norvegicus. Description: Hypolipidemic activity in intact normal CD rat assessed as reduction in serum triglyceride level at 0.51 mmol/kg/day administered through diet for 5 days measured on day 6. In kind it is functional. An outline of the steps:
as §2

Structures are written as SMILES.

As to `CC(CCc1ccc(-c2ccccc2)cc1)CC(=O)O` (stereo unspecified), the results for the IC50 in [1] and in test [4] were 2 µM and 20 µM, respectively. Also, the inhibition in vivo (in general, the relative decrease from the control value, in per cent) at 450 µmol/kg in test [2] came to 26%; in [3], 16%.
Regarding `CC(CC(=O)O)CC(=O)c1ccc(-c2ccccc2)cc1` (stereo unspecified), the values for the IC50 in [1] and in test [4] were 70 µM and 180 µM, respectively. Besides, the results for the inhibition in vivo at 430 µmol/kg in [5] and in test [6] were 16% and 26%, respectively.
Turning to `CC(CC(=O)O)CC(=O)c1ccc(Oc2ccccc2)cc1` (stereo unspecified), the inhibition in vivo at 400 µmol/kg in test [7] was ≥ 36%; in [8], 16%. For the same compound, the half-maximal inhibitory concentration (IC50) (in general, the concentration that inhibits the measured activity by half) in test [1] is 290 µM; in test [4] it was 850 µM.
Consider `CC(CC(=O)O)CC(=O)c1ccc(Sc2ccccc2)cc1` (stereo unspecified), for which the inhibition in vivo at 380 µmol/kg in test [9] was 16%; in test [10] it was ≥ 36%. The IC50 was 240 µM in test [1] and 570 µM in test [4].
On to `CC(CC(=O)O)CC(=O)c1ccc2oc3ccccc3c2c1` (stereo unspecified), for which the IC50 in test [1] came to 110 µM; in test [4], 260 µM. Also, the inhibition in vivo at 410 µmol/kg in test [11] was found to be 26%; in test [12], 0%.
As for `CC(CC(=O)O)CC(=O)c1ccc2sc3ccccc3c2c1` (stereo unspecified), the results for the inhibition in vivo at 380 µmol/kg in [9] and in [10] were 16% and 26%, respectively. In addition, the IC50 in test [1] came out at 160 µM; in test [4] it was 310 µM.
On to `CC(CC(=O)O)CC(=O)c1ccc2c(c1)CCc1ccccc1-2` (stereo unspecified), for which the inhibition in vivo at 390 µmol/kg in test [13] is 0%; in test [14], ≥ 36%. In addition, the IC50 in test [1] worked out at 30 µM; in [4] it was 60 µM.
As to `CC(CCc1ccc(Oc2ccccc2)cc1)CC(=O)O` (stereo unspecified), the IC50 in [1] is 20 µM; in test [4] it was 30 µM. In addition, the inhibition in vivo at 420 µmol/kg is ≥ 36% in test [15] and 26% in test [16].
In the case of `CC(CCc1ccc(Sc2ccccc2)cc1)CC(=O)O` (stereo unspecified), the inhibition in vivo at 400 µmol/kg is ≥ 36% in [7] and 26% in test [8]. Moreover, the results for the IC50 in [1] and in test [4] were 20 µM and 40 µM, respectively.
With `CC(CCc1ccc(S(=O)(=O)c2ccccc2)cc1)CC(=O)O` (stereo unspecified), the IC50 turned out to be 40 µM in test [1] and 70 µM in test [4]. Moreover, the inhibition in vivo at 360 µmol/kg in test [17] is 60%; in test [18] it was 45%.
As for `CC(CCc1ccc2oc3ccccc3c2c1)CC(=O)O` (stereo unspecified), the half-inhibitory concentration (IC50) in [1] worked out at 360 µM; in [4], 810 µM. Moreover, the values for the inhibition in vivo at 430 µmol/kg in test [5] and in test [6] were ≥ 36% and 26%, respectively.
For the compound `CC(CCc1ccc2sc3ccccc3c2c1)CC(=O)O` (stereo unspecified), the IC50 came to 70 µM in test [1] and 190 µM in [4]. Further, the inhibition in vivo at 430 µmol/kg in [5] is ≥ 36%; in test [6], 0%.
On to `CC(CCc1ccc2c(c1)-c1ccccc1S2(=O)=O)CC(=O)O` (stereo unspecified), for which the IC50 in test [1] worked out at 80 µM; in test [4], 50 µM. The inhibition in vivo at 360 µmol/kg in test [17] is ≥ 36%; in test [18] it was 16%.
As to `CC(C)(Oc1ccc(Cl)cc1)C(=O)O`, the IC50 came to 860 µM in test [1] and 630 µM in test [4]. The inhibition in vivo at 510 µmol/kg in test [19] and in test [20] was 26% throughout.
